Results reported in ChEMBL document CHEMBL3414568, “Synthesis and antiproliferative activity of 3-(2-chloroethyl)-5-methyl-6-phenyl-8-(trifluoromethyl)-5,6-dihydropyrazolo[3,4-f][1,2,3,5]tetrazepin-4-(3H)-one” (Eur J Med Chem, 2015).
pIC50: −log10 of the molar value.

Key:
WiDr = experiment: Cytotoxicity against human WiDr cells overexpressing MGMT after 48 hrs by trypan blue staining-based hemocytometric analysis; assay type: functional, cell-based
In short: (§1)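 2 × 10⁵ cells per well in 1 mL complete medium treated with various concentrations from freshly prepared DMSO solution (DMSO ≤0.3% v/v final). After 48 h, trypan blue staining and hemocytometer counting of viable cells, expressed as percentage of control proliferation.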

K562 [1] = experiment: Cell cycle arrest in human K562 cells expressing Bcr-Abl assessed as accumulation at G0-G1 phase at 30 uM after 24 hrs by propidium iodide staining-based flow cytometry (reference value: 44.65 +/- 6.8%); assay type: functional
In short: (§2)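 K562 cells cultured with or without 30 µM compound for 24 h and 48 h. Cells washed once in ice-cold PBS, resuspended at 10⁶/mL in hypotonic propidium iodide solution with nonidet P-40 0.03% (v/v) in 0.1% sodium citrate, 30 min incubation, flow cytometry single-parameter DNA histograms. G0-G1/S/G2-M % calculated on cycling cells only; subG0-G1 % on total cell number.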

K562 [2] = experiment: Cell cycle arrest in human K562 cells expressing Bcr-Abl assessed as accumulation at subG0-G1 phase at 30 uM after 48 hrs by propidium iodide staining-based flow cytometry (reference value: 3.21 +/- 0.4%); assay type: functional; in short: as §2
HL-60 = experiment: Induction of apoptosis in human HL60 cells after 48 hrs by acridine orange/ethidium bromide staining-based fluorescence microscopic analysis; assay type: functional, cell-based; details: HL-60, 48 h
In short: (§3)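 After 48 h exposure to various concentrations, 2 × 10⁵ cells centrifuged (300 × g) and resuspended in acridine orange/ethidium bromide dye mixture. Examined under oil immersion, 100× objective, by fluorescence microscopy. Live cells take up acridine orange (green) and exclude ethidium bromide (red); apoptotic and necrotic cells scored morphologically.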

K562 [3] = experiment: Cell cycle arrest in human K562 cells expressing Bcr-Abl assessed as accumulation at S phase at 30 uM after 24 hrs by propidium iodide staining-based flow cytometry (reference value: 43.19 +/- 7%); assay type: functional; in short: as §2
K562 [4] = experiment: Cytotoxicity against human K562 cells expressing Bcr-Abl assessed as growth inhibition after 48 hrs by trypan blue staining-based hemocytometric analysis; assay type: functional; details: K562, 48 h; in short: as §1
K562 [5] = experiment: Cell cycle arrest in human K562 cells expressing Bcr-Abl assessed as accumulation at S phase at 30 uM after 48 hrs by propidium iodide staining-based flow cytometry (reference value: 43.19 +/- 7%); assay type: functional; in short: as §2
[6] = Cytotoxicity against human HL60 cells assessed as growth inhibition after 48 hrs by trypan blue staining-based hemocytometric analysis; assay type: functional; details: HL-60, 48 h; in short: as §1
[7] = Induction of apoptosis in human HL60R cells expressing p-glycoprotein after 48 hrs by acridine orange/ethidium bromide staining-based fluorescence microscopic analysis; assay type: functional, cell-based; in short: as §3
K562 [8] = experiment: Cell cycle arrest in human K562 cells expressing Bcr-Abl assessed as accumulation at G2-M phase at 30 uM after 24 hrs by propidium iodide staining-based flow cytometry (reference value: 12.16 +/- 2.2%); assay type: functional; in short: as §2
K562 [9] = experiment: Cell cycle arrest in human K562 cells expressing Bcr-Abl assessed as accumulation at G2-M phase at 30 uM after 48 hrs by propidium iodide staining-based flow cytometry (reference value: 12.16 +/- 2.2%); assay type: functional; in short: as §2
HepG2 [10] = experiment: Induction of apoptosis in human HepG2 cells after 48 hrs by acridine orange/ethidium bromide staining-based fluorescence microscopic analysis; assay type: functional, cell-based; details: HepG2, 48 h; in short: as §3
HepG2 [11] = experiment: Cytotoxicity against human HepG2 cells assessed as growth inhibition after 48 hrs by trypan blue staining-based hemocytometric analysis; assay type: functional; details: HepG2, 48 h; in short: as §1
K562 [12] = experiment: Cell cycle arrest in human K562 cells expressing Bcr-Abl assessed as accumulation at G0-G1 phase at 30 uM after 48 hrs by propidium iodide staining-based flow cytometry (reference value: 44.65 +/- 6.8%); assay type: functional; in short: as §2
[13] = Cytotoxicity against human HL60R cells expressing p-glycoprotein assessed as growth inhibition after 48 hrs by trypan blue staining-based hemocytometric analysis; assay type: functional; in short: as §1
K562 [14] = experiment: Induction of apoptosis in human K562 cells expressing Bcr-Abl after 48 hrs by acridine orange/ethidium bromide staining-based fluorescence microscopic analysis; assay type: functional, cell-based; details: K562, 48 h; in short: as §3
K562 [15] = experiment: Cell cycle arrest in human K562 cells expressing Bcr-Abl assessed as accumulation at subG0-G1 phase at 30 uM after 24 hrs by propidium iodide staining-based flow cytometry (reference value: 3.21 +/- 0.4%); assay type: functional; in short: as §2

CN1C(=O)N(CCCl)N=Nc2c(C(F)(F)F)nn(-c3ccccc3)c21
pIC50 (WiDr): 5.64
Activity (K562 [1]): 43.96%
Activity (K562 [2]): 38.35%
AC50 (HL-60): 19 µM
Activity (K562 [3]): 43.59%
GI50 (K562 [4]): 18 µM
Activity (K562 [5]): 44.24%
GI50 [6]: 9 µM
AC50 [7]: 22 µM
Activity (K562 [8]): 12.45%
Activity (K562 [9]): 14.79%
AC50 (HepG2 [10]): 43 µM
GI50 (HepG2 [11]): 26 µM
Activity (K562 [12]): 40.97%
GI50 [13]: 14 µM
AC50 (K562 [14]): 37 µM
Activity (K562 [15]): 15%

CN1N=Nc2c(C(F)(F)F)nn(-c3ccccc3)c2N(C)C1=O
GI50 (K562 [4]): 40 µM
GI50 [6]: 21 µM
AC50 [7]: 38 µM
GI50 [13]: 30 µM

COc1cccc2c1C(=O)c1c(O)c3c(c(O)c1C2=O)C[C@@](O)(C(C)=O)C[C@@H]3O[C@H]1C[C@H](N)[C@H](O)[C@H](C)O1 [DAUNORUBICIN]
GI50 [6]: 0.1 µM
GI50 [13]: 38 µM

COc1cc([C@@H]2c3cc4c(cc3[C@@H](O[C@@H]3O[C@@H]5CO[C@@H](C)O[C@H]5[C@H](O)[C@H]3O)[C@H]3COC(=O)[C@H]23)OCO4)cc(OC)c1O [ETOPOSIDE]
GI50 [6]: 0.4 µM
GI50 [13]: > 400 µM

Cn1nnc2c(C(N)=O)ncn2c1=O [TEMOZOLOMIDE]
pIC50 (WiDr): 2.76
